The target of assay [1] is T1, Protein cereblon/Signal transducer and activator of transcription 3 (Homo sapiens, UniProt P40763+Q96SW2). As to the kind of experiment: Protac activity at CRBN/STAT3 in human SUDHL1 cells assessed as degradation of STAT3 at 0.01 to 10 uM incubated for 18 hrs by Western blot analysis. The assay is classed as cell-based. In short, it runs like this: (§1)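 SU-DHL-1 cells treated 18 h with test compound at 0.01–10 μM, or control compounds at 10 μM. Lysates separated by SDS–PAGE, transferred to PVDF, blocked 1 h in 5% blocker/TBST, probed for each STAT protein, and detected by chemiluminescence.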
Target sequence in this assay (P40763 2-770 limits assumed): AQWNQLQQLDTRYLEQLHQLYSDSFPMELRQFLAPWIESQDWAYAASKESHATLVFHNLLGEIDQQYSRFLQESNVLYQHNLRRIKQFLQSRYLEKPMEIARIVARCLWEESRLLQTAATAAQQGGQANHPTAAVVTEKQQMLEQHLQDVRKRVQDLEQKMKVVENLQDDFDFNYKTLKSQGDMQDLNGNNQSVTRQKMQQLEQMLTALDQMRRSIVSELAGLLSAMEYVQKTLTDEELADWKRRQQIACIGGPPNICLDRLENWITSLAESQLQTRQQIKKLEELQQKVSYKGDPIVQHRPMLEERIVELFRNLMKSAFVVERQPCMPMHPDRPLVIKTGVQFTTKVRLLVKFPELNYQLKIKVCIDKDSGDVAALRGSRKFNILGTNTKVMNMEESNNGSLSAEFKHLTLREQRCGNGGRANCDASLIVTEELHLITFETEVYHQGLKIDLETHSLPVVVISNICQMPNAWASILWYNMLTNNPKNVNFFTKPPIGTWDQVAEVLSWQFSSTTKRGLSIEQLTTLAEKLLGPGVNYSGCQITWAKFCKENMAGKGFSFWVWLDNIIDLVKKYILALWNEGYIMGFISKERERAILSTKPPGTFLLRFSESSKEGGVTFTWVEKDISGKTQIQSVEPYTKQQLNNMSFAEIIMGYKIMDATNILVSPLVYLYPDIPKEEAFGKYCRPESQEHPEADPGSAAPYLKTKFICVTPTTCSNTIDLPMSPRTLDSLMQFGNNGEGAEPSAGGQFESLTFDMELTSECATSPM
Target sequence in this assay (Q96SW2 whole entry partner): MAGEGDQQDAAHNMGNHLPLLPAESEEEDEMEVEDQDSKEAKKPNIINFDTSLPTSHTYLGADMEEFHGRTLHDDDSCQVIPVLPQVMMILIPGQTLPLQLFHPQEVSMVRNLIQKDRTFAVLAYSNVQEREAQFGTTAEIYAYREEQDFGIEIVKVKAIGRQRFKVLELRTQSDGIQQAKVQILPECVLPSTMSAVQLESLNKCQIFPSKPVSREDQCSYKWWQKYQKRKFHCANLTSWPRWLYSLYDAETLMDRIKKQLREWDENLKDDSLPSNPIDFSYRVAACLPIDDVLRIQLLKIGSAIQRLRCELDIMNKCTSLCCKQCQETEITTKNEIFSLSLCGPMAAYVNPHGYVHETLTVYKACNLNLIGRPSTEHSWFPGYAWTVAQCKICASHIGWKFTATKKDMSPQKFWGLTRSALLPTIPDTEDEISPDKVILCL
(In general: A western blot detects proteins with antibodies after separation by electrophoresis.)

Assay [2] has as its target T2, Protein cereblon/Signal transducer and activator of transcription 5A (Homo sapiens) (UniProt P42229+Q96SW2). The assay can be described thus: Protac activity at CRBN/STAT5A in human MOLM16 cells assessed as degradation of STAT5A at 0.01 to 10 uM incubated for 4 hrs by Western blot analysis. The class given is cell-based. In outline:
(§2)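 Molm-16 cells treated 4 h with test compound at 0.01–10 μM, or control compounds at 10 μM. Lysates separated by SDS–PAGE, transferred to PVDF, blocked 1 h in 5% blocker/TBST, probed for each STAT protein, and detected by chemiluminescence.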

The species named for assay [3] is Homo sapiens. The assay can be described thus: Selectivity index, ratio of protac activity at CRBN/STAT4 in human MOLM16 cells to protac activity at CRBN/STAT3 in human MOLM16 cells. The assay is classed as cell-based. In outline: (§3)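 Molm-16 cells treated 4 h with compound at 0.01–10 μM, or controls at 10 μM. Western blot of lysates: SDS–PAGE, PVDF, 1 h block in 5% blocker/TBST, primary and secondary antibodies, chemiluminescent detection. STAT1, -2, -4, -5A/B and -6 levels read against STAT3 to give degradation selectivity.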

For assay [4], the species on record is Homo sapiens. The assay can be described thus: Selectivity index, ratio of protac activity at CRBN/STAT2 in human SUDHL1 cells to protac activity at CRBN/STAT3 in human SUDHL1 cells. The class given is cell-based. In short, it runs like this: (§4)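 SU-DHL-1 cells treated 18 h with compound at 0.01–10 μM, or controls at 10 μM. Immunoblotting used SDS–PAGE, PVDF transfer, 1 h block in 5% blocker/TBST, primary and secondary antibodies and chemiluminescence. Levels of other STAT family members compared with STAT3 to express degradation selectivity.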

The species entered for assay [5] is Homo sapiens. As to the kind of experiment: Selectivity index, ratio of protac activity at CRBN/STAT6 in human MOLM16 cells to protac activity at CRBN/STAT3 in human MOLM16 cells. The assay is classed as cell-based. In short, it runs like this:
as §3

The species entered for assay [6] is Homo sapiens. The assay can be described thus: Selectivity index, ratio of protac activity at CRBN/STAT1 in human SUDHL1 cells to protac activity at CRBN/STAT3 in human SUDHL1 cells. The class given is cell-based. In outline:
as §4

Assay [7] has as its system Mus musculus. The assay can be described thus: In vivo degradation of phosphorylated STAT3 Y705 in SCID mouse xenografted with MOLM-16 cells at 50 mg/kg, iv measured upto 72 hrs by Western blot analysis relative to control. The assay is classed as functional. In outline: (§5)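 SCID mice bearing subcutaneous Molm-16 tumors (3 × 10^6 cells in Matrigel; treated at ~150 mm3) given a single intravenous dose in 10% PEG400 + 90% PBS, or vehicle. Tumors harvested at time points. Lysates immunoblotted for total STAT3 and pSTAT3 Y705, compared with vehicle control.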

The nature of assay [8]: Antitumor activity against human MOLM16 cells xenografted in […] mouse assessed as tumor regression at 25 or 50 mg/kg, iv administered 3 times per week for 3 weeks. The assay is classed as functional. (Xenograft models place foreign cells or tissue in a host animal.)
Assay [9] is filed under the species Homo sapiens. The assay can be described thus: Selectivity index, ratio of protac activity at CRBN/STAT1 in human MOLM16 cells to protac activity at CRBN/STAT3 in human MOLM16 cells. The class given is cell-based. In short, it runs like this:
as §3

In assay [10] the target is T2, Protein cereblon/Signal transducer and activator of transcription 5A (Homo sapiens). As to the kind of experiment: Protac activity at CRBN/STAT5A in human SUDHL1 cells assessed as degradation of STAT5A at 0.01 to 10 uM incubated for 18 hrs by Western blot analysis. The assay is classed as cell-based. In short, it runs like this: as §1
Assay [11] relates to Mus musculus. The assay can be described thus: In vivo degradation of STAT3 in SCID mouse xenografted with MOLM-16 cells at 50 mg/kg, iv measured upto 72 hrs by Western blot analysis relative to control. The assay is classed as functional. In short, it runs like this:
as §5

The species entered for assay [12] is Homo sapiens. As to the kind of experiment: Selectivity index, ratio of protac activity at CRBN/STAT5A in human SUDHL1 cells to protac activity at CRBN/STAT3 in human SUDHL1 cells. The class given is cell-based. In outline:
as §4

The target in assay [13] is Protein cereblon/Signal transducer and activator of transcription 6 (Homo sapiens) (UniProt P42226+Q96SW2). As to the kind of experiment: Protac activity at CRBN/STAT6 in human MOLM16 cells assessed as degradation of STAT6 at 0.01 to 10 uM incubated for 4 hrs by Western blot analysis. The class given is cell-based. In outline: as §2
Assay [14] has as its target Protein cereblon/Signal transducer and activator of transcription 4 (Homo sapiens) (UniProt Q96SW2+Q14765). As to the kind of experiment: Protac activity at CRBN/STAT4 in human MOLM16 cells assessed as degradation of STAT4 at 0.01 to 10 uM incubated for 4 hrs by Western blot analysis. The class given is cell-based. In outline:
as §2

Assay [15] deals with Signal transducer and activator of transcription 3 (Homo sapiens, UniProt P40763). The assay can be described thus: Binding affinity to recombinant human His/SUMO-tagged STAT3 (127 to 688 residues) expressed in Escherichia coli Rosetta (DE3) incubated for 1 hr by fluorescence polarization assay. A general note: Polarisation of emitted light reports the rotation of a fluorescent probe.

For assay [16], the system named is Mus musculus. As to the kind of experiment: In vivo degradation of STAT3 in CD1 mouse at 25 mg/kg, iv measured upto 48 hrs by Western blot analysis. The assay is classed as functional, organism-based. In short, it runs like this:
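Female CD-1 mice given a single intravenous dose in 10% PEG400 + 90% PBS, or vehicle. Euthanized at set time points. Spleen harvested and lysates immunoblotted for STAT3.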

The target in assay [17] is T1, Protein cereblon/Signal transducer and activator of transcription 3. The assay can be described thus: Protac activity at CRBN/STAT3 in human MOLM16 cells assessed as degradation of STAT3 at 0.01 to 10 uM incubated for 4 hrs by Western blot analysis. The class given is cell-based. In short, it runs like this: as §2
Target sequence in this assay (P40763 2-770 limits assumed): as the sequence (P40763 2-770 limits assumed) above
Target sequence in this assay (Q96SW2 whole entry partner): as the sequence (Q96SW2 whole entry partner) above
Assay [18] deals with Protein cereblon/Signal transducer and activator of transcription 2 (Homo sapiens) (UniProt Q96SW2+P52630). The assay can be described thus: Protac activity at CRBN/STAT2 in human MOLM16 cells assessed as degradation of STAT2 at 0.01 to 10 uM incubated for 4 hrs by Western blot analysis. The assay is classed as cell-based. In short, it runs like this:
as §2

Assay [19] deals with Protein cereblon/Signal transducer and activator of transcription 5B (Homo sapiens) (UniProt P51692+Q96SW2). The assay can be described thus: Protac activity at CRBN/STAT5B in human SUDHL1 cells assessed as degradation of STAT5B at 0.01 to 10 uM incubated for 18 hrs by Western blot analysis. The assay is classed as cell-based. In short, it runs like this: as §1
The subject of a further assay is SU-DHL-1. The assay can be described thus: Antiproliferative activity against human SUDHL1 cells assessed as reduction in cell viability incubated for 4 days by cell-titer glo luminescent assay. The assay is classed as functional, cell-based. The settings on record: SU-DHL-1, 96 h. In short, it runs like this:
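Viability assay: cells incubated with serially diluted compounds for 4 days, viability read by CellTiter-Glo luminescence; IC50 from concentration–response.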

Assay [20] concerns the target T1, Protein cereblon/Signal transducer and activator of transcription 3. As to the kind of experiment: Protac activity at CRBN/STAT3 in human MOLM16 cells assessed as degradation of STAT3 incubated for 4 hrs by Western blot analysis. The class given is cell-based. In outline: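 Molm-16 cells treated 4 h with serially diluted compound. Lysates immunoblotted (SDS–PAGE, PVDF, 5% blocker/TBST, chemiluminescence) for total STAT3 and pSTAT3 Y705. DC50 taken as the concentration reducing total STAT3 by 50%.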
Target sequence in this assay (P40763 whole entry): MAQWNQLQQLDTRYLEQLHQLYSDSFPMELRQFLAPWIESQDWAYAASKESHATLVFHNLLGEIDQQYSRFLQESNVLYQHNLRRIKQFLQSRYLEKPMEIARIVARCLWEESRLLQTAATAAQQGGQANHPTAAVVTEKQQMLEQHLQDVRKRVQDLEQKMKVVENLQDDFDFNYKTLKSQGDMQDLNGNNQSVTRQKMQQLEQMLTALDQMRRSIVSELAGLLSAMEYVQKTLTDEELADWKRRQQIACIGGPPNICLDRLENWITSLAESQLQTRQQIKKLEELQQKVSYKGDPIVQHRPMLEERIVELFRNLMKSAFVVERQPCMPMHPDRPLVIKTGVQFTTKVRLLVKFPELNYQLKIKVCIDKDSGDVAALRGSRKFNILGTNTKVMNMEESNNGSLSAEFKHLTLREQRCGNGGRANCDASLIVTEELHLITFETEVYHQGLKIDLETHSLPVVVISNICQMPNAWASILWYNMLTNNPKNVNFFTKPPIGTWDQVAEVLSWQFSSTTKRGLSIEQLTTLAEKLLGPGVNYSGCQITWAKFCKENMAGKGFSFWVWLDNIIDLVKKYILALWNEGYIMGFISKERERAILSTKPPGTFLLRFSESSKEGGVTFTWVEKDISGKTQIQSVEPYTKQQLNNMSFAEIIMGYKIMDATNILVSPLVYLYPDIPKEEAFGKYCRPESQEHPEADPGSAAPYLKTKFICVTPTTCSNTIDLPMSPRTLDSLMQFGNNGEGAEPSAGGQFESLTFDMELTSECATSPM
Target sequence in this assay (Q96SW2 whole entry): as the sequence (Q96SW2 whole entry partner) above

The target is the same in assay [21]. The assay can be described thus: Protac activity at CRBN/STAT3 in human SUDHL1 cells assessed as degradation of STAT3 incubated for 16 hrs by Western blot analysis. The assay is classed as cell-based.
Target sequence in this assay (P40763 whole entry): as the sequence (P40763 whole entry) above
Target sequence in this assay (Q96SW2 whole entry): as the sequence (Q96SW2 whole entry partner) above

Activity calls are given as the source filed them. No cut-off for these calls is given here.

T2 sequence (P42229 whole entry, looked up): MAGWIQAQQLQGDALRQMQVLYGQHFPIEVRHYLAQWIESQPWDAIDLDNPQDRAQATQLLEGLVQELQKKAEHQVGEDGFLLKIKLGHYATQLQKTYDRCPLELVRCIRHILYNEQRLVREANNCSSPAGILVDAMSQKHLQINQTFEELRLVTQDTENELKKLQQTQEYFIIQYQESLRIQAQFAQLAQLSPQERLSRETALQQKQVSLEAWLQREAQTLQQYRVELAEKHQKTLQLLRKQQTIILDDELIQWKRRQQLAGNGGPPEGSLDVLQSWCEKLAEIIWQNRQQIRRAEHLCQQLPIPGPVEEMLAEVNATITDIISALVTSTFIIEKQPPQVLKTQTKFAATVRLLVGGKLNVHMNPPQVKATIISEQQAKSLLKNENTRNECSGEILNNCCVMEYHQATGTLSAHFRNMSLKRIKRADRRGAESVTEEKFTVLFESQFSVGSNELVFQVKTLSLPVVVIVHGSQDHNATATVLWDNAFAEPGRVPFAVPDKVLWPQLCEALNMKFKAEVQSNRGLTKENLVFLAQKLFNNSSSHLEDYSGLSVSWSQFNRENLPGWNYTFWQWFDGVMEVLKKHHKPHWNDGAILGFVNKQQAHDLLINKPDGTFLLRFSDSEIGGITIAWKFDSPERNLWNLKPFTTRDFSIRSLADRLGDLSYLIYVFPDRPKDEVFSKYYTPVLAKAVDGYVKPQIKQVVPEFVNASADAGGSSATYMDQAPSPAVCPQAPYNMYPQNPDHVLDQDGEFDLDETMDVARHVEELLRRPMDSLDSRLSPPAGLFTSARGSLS
T2 sequence (Q96SW2 whole entry, looked up): as the sequence (Q96SW2 whole entry partner) above
Sequence of Protein cereblon/Signal transducer and activator of transcription 4 (Homo sapiens) (Q14765 whole entry, looked up): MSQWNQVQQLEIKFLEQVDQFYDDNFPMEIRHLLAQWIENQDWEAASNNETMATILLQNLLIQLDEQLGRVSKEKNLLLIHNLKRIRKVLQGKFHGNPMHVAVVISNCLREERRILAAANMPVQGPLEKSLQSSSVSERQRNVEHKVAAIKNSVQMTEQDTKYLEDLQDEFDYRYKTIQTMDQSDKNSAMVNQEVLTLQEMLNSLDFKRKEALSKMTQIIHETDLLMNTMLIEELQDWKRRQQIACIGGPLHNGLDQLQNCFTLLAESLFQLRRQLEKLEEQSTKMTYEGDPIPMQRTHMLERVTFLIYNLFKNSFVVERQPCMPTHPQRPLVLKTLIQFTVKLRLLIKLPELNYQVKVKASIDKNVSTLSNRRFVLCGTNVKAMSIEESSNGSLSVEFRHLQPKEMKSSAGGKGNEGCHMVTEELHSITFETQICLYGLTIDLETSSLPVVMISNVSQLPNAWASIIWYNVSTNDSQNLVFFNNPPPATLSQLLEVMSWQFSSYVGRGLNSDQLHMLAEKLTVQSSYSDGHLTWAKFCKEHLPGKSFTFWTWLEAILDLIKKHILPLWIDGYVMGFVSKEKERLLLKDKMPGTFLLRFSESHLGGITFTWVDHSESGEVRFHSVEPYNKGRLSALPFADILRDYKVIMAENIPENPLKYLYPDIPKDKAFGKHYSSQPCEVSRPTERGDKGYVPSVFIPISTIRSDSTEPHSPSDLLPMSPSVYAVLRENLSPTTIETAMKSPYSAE
Sequence of Protein cereblon/Signal transducer and activator of transcription 4 (Homo sapiens) (Q96SW2 whole entry, looked up): as the sequence (Q96SW2 whole entry partner) above

Take `NC(=O)CC[C@H](NC(=O)[C@@H]1CC[C@@H]2CCN(C(=O)CCCCCC#Cc3cccc4c3CN(C3CCC(=O)NC3=O)C4=O)C[C@H](NC(=O)c3cc4cc(C(F)(F)P(=O)(O)O)ccc4[nH]3)C(=O)N21)C(=O)NC(c1ccccc1)c1ccccc1` (some centres not stated): the outcome (in [1]; with Mus musculus [16]; in assay [17]) was Active. The outcome in assay [2], in assay [10], in assay [13], in assay [14], in assay [18] and in assay [19] was inactive. Moreover, the Ratio in the assay filed under Homo sapiens [3], in the assay filed under Homo sapiens [4], in the assay filed under Homo sapiens [5], in the assay filed under Homo sapiens [6], in the assay filed under Homo sapiens [9] and in the assay filed under Homo sapiens [12] was over 100 in each case. Also, the Activity with Mus musculus [7] was over 90%; in assay [8] it was 100%; with Mus musculus [11], over 95%. Moreover, the equilibrium dissociation constant (Kd) in [15] came to 44 nM. Further, the IC50 in the assay with SU-DHL-1 is 610 nM. The results for the 50% degradation concentration (DC50) in assay [20] and in assay [21] were 60 nM and 28 nM, respectively.

Usually Kd stands for the constant that tells how readily two partners part at equilibrium. Usually IC50 stands for the point on the concentration scale where inhibition reaches its midpoint. As usually defined, the DC50 is the midpoint of the concentration-degradation curve.
